We go through one compound from ChEMBL document CHEMBL4261600 (Eur J Med Chem, 2018).

Activity calls are given as the source filed them.

The test system of data set [1] is MV4-11. Briefly: Antitumor activity against human MV4-11 cells xenografted in nu/nu mouse assessed as tumor growth inhibition at 10 mg/kg, po administered via gavage for 21 days measured on day 21 post last dose. It is filed as functional, organism-based. Put shortly: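 Female nu/nu mice, five weeks old, implanted subcutaneously in the right flank with 5 million MV4-11 cells in PBS/Matrigel 1:1. Daily oral gavage in 0.5% methylcellulose/0.4% Tween80 started at tumor volume 200–400 mm³, 10, 20 or 30 mg/kg/day or vehicle, 5 mice per group. Tumor volume (W²×L)/2 and body weight measured daily; mean ± SEM.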

A short description of data set [2]: Apparent volume of distribution in mouse at 3 mg/kg, iv by LC-MS/MS analysis. It is filed as ADME, organism-based. To be noted: in vivo, read-out: Vz. In a few lines: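 Non-compartmental PK. Male SD rats 190-210 g, mice and beagle dogs acclimatized one week, fasted 12 h with water, split into iv and po groups (mice 48, rats 6, dogs 6). iv 3/3/2 mg/kg (mice/rats/dogs); po 10/20/10 mg/kg; vehicle DMSO in 5% glucose water. Blood at 2 or 5 to 720 min; plasma protein-precipitated with methanol, caffeine internal standard, LC-MS/MS.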

For data set [3], the system named is ALK tyrosine kinase receptor (Homo sapiens), Q9UM73 [L1196M]. Briefly: Binding affinity to wild-type human partial length ALK L1196M mutant (I1088 to E1409 residues) expressed in mammalian expression system assessed as remaining unbound target protein level at 1000 nM by Kinomescan method relative to control. Put shortly: (§1)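 Profiled in a KINOMEscan binding panel with the inhibitor at a single concentration of 1 μM. Binding to each kinase was read out as percent of control, relative to a DMSO control. Strong binders were defined as those with a percent control value below 1.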

For data set [4], the target named is CDK4/Cyclin D3 (Homo sapiens) (UniProt P11802+P30281). Briefly: Binding affinity to wild-type human full length CDK4/cyclinD3 (M1 to E303 residues) expressed in mammalian expression system assessed as remaining unbound target protein level at 1000 nM by Kinomescan method relative to control. Put shortly:
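KINOMEscan competitive binding profile at 1 μM inhibitor. Remaining target binding reported as percent of DMSO control.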

For data set [5], the target named is Testis-specific serine/threonine-protein kinase 3 (Homo sapiens) (UniProt Q96PN8). The data set is described as follows: Binding affinity to wild-type human full length TSSK3 (M1 to T268 residues) expressed in mammalian expression system assessed as remaining unbound target protein level at 1000 nM by Kinomescan method relative to control. In a few lines: (§2)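 KINOMEscan competition binding profile across a panel of 468 kinases and mutants, with the inhibitor tested at a single concentration of 1 μM. Binding is reported as percent of control, meaning signal relative to a DMSO control.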

A short description of data set [6]: MRT (0 to infinity) in Sprague-Dawley rat at 3 mg/kg, iv by LC-MS/MS analysis. It counts as ADME, organism-based. To be noted: in vivo.
Data set [7] concerns the target Tyrosine-protein kinase Blk (Homo sapiens) (UniProt P51451). The data set is described as follows: Binding affinity to wild-type human partial length BLK (G211 to L503 residues) expressed in bacterial expression system assessed as remaining unbound target protein level at 1000 nM by Kinomescan method relative to control. Put shortly:
as §1

Data set [8] addresses Serine/threonine-protein kinase PLK4 (Homo sapiens) (UniProt O00444). Briefly: Binding affinity to wild-type human partial length PLK4 (M1 to S273 residues) expressed in mammalian expression system assessed as remaining unbound target protein level at 1000 nM by Kinomescan method relative to control.
In data set [9] the target is Serine/threonine-protein kinase Nek10 (Homo sapiens) (UniProt Q6ZWH5). Briefly: Binding affinity to wild-type human partial length NEK10 (L488 to R809 residues) expressed in mammalian expression system assessed as remaining unbound target protein level at 1000 nM by Kinomescan method relative to control.
For data set [10], the target named is Proto-oncogene tyrosine-protein kinase ROS (Homo sapiens) (UniProt P08922). Briefly: Binding affinity to wild-type human partial length ROS1 (A1921 to N2240 residues) expressed in bacterial expression system assessed as remaining unbound target protein level at 1000 nM by Kinomescan method relative to control.
Data set [11] concerns SK-N-BE(2)-M17. Briefly: Antiproliferative activity against human BE(2)-M17 cells after 72 hrs by Celltiter-Glo assay. It is filed as functional. To be noted: SK-N-BE(2)-M17, 72 h. Put shortly: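 Cells seeded at 3000/well in 96-well plates, exposed to serially diluted compound for 72 h at 37 °C, 5% CO2. Viability read by CellTiter-Glo luminescence and normalized to DMSO control. GI50 derived from curve fit, mean of three independent measurements. Culture media: DMEM/10% FBS for adherent lines; IMDM for MV4-11 and MEC-1/2; RPMI 1640 for suspension lines and CHL.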

The target in data set [12] is Calcium/calmodulin-dependent protein kinase type 1B (Homo sapiens) (UniProt Q6P2M8). Briefly: Binding affinity to wild-type human partial length CAMK1B (W9 to A311 residues) expressed in mammalian expression system assessed as remaining unbound target protein level at 1000 nM by Kinomescan method relative to control. In a few lines: as §1
In data set [13] the test system is Tyrosine-protein kinase ABL1 (Homo sapiens), P00519 [F317L]. Briefly: Binding affinity to human non-phosphorylated ABL1 F317L mutant (S229 to K512 residues) expressed in mammalian expression system assessed as remaining unbound target protein level at 1000 nM by Kinomescan method relative to control. Put shortly:
(§3)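 KINOMEscan competition-binding profiling across the panel of 468 kinases and mutants, with inhibitor tested at 1 μM. Binding is expressed as percent of control, with DMSO as the reference control.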

Data set [14] addresses Cyclin-dependent kinase 13 (Homo sapiens) (UniProt Q14004). Briefly: Binding affinity to wild-type human partial length CDC2L5 (H675 to S1054 residues) expressed in mammalian expression system assessed as remaining unbound target protein level at 1000 nM by Kinomescan method relative to control. In a few lines:
as §2

Data set [15] concerns the target Serine/threonine-protein kinase Nek7 (Homo sapiens) (UniProt Q8TDX7). The data set is described as follows: Binding affinity to wild-type human full length NEK7 (M1 to S302 residues) expressed in bacterial expression system assessed as remaining unbound target protein level at 1000 nM by Kinomescan method relative to control. In a few lines:
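Single-point competition binding screen across a panel of 468 kinases and mutants, with the inhibitor at 1 μM. Binding is read out as percent of a DMSO control, and targets below 1 percent control were classed as strong binders.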

Data set [16] has as its system Phosphatidylinositol 4,5-bisphosphate 3-kinase catalytic subunit alpha isoform (Homo sapiens), P42336 [E545A]. The data set is described as follows: Binding affinity to human partial length PIK3CA E545A mutant (R108 to N1068 residues) expressed in mammalian expression system assessed as remaining unbound target protein level at 1000 nM by Kinomescan method relative to control. In a few lines:
as §3

The target of data set [17] is Mitogen-activated protein kinase kinase kinase 1 (Homo sapiens) (UniProt Q13233). The data set is described as follows: Binding affinity to wild-type human partial length MAP3K1 (L1202 to W1512 residues) expressed in mammalian expression system assessed as remaining unbound target protein level at 1000 nM by Kinomescan method relative to control.
Data set [18] in a line: MRT (0 to infinity) in beagle dog at 2 mg/kg, iv by LC-MS/MS analysis. To be noted: in vivo. It counts as ADME, organism-based, Canis lupus familiaris.

Serine/threonine-protein kinase Nek10 (Homo sapiens), sequence (Q6ZWH5 whole entry, the tested form may be a part): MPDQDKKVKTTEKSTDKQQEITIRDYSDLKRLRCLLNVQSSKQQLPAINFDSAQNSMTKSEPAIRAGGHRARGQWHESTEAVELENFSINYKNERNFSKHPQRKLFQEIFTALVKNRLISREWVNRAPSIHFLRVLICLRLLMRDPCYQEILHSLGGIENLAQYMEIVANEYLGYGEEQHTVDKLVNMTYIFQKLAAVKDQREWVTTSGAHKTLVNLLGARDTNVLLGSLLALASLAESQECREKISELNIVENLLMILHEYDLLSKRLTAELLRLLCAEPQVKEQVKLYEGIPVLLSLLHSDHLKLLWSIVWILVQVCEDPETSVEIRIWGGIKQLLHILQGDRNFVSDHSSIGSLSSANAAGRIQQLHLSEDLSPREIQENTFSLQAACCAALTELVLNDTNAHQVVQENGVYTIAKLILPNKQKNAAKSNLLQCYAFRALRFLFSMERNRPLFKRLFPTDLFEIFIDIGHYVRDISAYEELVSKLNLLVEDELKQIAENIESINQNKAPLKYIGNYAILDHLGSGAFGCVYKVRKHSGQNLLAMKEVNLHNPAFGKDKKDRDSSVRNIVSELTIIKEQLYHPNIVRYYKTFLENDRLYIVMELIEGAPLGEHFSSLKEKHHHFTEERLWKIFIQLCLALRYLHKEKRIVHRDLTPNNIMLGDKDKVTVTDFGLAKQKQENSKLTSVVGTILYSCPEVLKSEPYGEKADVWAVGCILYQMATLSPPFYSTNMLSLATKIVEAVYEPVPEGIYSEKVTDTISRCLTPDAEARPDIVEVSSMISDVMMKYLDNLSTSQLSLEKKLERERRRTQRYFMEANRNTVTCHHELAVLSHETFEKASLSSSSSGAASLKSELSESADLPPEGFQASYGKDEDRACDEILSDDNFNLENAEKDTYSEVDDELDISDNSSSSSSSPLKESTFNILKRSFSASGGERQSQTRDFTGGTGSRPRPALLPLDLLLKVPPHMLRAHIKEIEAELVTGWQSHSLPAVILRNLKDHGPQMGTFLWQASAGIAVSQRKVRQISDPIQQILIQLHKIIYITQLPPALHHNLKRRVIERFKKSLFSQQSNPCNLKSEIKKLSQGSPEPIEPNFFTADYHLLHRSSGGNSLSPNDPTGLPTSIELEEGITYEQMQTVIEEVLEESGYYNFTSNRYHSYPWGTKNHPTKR
Tyrosine-protein kinase ABL1 (Homo sapiens), P00519 [F317L], sequence (P00519 whole entry F317L, the tested form may be a part): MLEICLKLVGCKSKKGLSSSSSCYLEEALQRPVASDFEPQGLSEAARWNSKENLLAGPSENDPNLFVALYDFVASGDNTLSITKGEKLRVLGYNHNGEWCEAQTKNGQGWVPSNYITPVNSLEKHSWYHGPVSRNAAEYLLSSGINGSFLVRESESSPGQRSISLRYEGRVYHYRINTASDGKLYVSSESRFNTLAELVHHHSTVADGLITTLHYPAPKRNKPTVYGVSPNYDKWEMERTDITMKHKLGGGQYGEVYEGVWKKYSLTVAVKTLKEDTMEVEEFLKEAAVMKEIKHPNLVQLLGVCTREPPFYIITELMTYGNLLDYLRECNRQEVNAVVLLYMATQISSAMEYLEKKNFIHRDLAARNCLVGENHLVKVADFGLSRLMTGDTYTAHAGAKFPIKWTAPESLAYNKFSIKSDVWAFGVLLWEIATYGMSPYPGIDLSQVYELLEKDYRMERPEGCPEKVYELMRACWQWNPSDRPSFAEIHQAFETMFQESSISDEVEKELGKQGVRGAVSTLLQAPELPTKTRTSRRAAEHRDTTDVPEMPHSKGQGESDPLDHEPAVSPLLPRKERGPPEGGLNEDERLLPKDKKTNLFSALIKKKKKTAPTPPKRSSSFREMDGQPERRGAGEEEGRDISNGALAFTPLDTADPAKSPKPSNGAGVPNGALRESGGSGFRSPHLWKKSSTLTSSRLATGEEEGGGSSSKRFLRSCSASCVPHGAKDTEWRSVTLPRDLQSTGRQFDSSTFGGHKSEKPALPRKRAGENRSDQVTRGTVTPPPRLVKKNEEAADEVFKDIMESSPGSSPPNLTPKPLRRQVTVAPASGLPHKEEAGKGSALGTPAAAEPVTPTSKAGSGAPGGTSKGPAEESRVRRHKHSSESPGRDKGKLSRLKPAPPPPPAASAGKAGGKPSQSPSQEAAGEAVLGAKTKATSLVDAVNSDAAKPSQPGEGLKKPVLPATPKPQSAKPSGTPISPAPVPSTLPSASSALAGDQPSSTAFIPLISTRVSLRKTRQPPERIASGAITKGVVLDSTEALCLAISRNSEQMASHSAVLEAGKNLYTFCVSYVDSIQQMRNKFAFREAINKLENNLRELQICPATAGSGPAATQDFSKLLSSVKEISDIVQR
Serine/threonine-protein kinase Nek7 (Homo sapiens), sequence (Q8TDX7 whole entry, looked up, the tested form may be a part): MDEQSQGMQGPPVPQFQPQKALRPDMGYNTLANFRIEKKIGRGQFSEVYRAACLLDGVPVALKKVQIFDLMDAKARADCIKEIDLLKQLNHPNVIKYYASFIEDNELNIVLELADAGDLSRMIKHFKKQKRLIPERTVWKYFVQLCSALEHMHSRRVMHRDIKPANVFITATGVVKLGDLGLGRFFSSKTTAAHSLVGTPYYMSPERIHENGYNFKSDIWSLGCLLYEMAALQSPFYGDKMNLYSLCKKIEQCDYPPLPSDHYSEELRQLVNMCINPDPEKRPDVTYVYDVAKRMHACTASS
Tyrosine-protein kinase Blk (Homo sapiens), sequence (P51451 2-505 limits assumed): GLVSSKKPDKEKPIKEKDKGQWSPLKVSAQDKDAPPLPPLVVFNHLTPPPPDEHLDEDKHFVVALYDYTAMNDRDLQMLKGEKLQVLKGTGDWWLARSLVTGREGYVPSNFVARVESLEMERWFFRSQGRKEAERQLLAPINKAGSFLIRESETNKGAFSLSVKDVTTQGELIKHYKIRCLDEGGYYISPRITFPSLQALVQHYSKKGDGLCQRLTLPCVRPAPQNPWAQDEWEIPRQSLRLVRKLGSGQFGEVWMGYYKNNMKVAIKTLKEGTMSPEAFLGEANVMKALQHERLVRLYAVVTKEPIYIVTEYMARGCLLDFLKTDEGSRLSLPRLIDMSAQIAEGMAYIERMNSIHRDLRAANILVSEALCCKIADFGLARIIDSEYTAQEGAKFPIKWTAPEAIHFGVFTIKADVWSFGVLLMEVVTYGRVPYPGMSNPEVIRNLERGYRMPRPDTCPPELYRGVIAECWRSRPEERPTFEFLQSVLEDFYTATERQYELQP
ALK tyrosine kinase receptor (Homo sapiens), Q9UM73 [L1196M], sequence (Q9UM73 whole entry L1196M, looked up, the tested form may be a part): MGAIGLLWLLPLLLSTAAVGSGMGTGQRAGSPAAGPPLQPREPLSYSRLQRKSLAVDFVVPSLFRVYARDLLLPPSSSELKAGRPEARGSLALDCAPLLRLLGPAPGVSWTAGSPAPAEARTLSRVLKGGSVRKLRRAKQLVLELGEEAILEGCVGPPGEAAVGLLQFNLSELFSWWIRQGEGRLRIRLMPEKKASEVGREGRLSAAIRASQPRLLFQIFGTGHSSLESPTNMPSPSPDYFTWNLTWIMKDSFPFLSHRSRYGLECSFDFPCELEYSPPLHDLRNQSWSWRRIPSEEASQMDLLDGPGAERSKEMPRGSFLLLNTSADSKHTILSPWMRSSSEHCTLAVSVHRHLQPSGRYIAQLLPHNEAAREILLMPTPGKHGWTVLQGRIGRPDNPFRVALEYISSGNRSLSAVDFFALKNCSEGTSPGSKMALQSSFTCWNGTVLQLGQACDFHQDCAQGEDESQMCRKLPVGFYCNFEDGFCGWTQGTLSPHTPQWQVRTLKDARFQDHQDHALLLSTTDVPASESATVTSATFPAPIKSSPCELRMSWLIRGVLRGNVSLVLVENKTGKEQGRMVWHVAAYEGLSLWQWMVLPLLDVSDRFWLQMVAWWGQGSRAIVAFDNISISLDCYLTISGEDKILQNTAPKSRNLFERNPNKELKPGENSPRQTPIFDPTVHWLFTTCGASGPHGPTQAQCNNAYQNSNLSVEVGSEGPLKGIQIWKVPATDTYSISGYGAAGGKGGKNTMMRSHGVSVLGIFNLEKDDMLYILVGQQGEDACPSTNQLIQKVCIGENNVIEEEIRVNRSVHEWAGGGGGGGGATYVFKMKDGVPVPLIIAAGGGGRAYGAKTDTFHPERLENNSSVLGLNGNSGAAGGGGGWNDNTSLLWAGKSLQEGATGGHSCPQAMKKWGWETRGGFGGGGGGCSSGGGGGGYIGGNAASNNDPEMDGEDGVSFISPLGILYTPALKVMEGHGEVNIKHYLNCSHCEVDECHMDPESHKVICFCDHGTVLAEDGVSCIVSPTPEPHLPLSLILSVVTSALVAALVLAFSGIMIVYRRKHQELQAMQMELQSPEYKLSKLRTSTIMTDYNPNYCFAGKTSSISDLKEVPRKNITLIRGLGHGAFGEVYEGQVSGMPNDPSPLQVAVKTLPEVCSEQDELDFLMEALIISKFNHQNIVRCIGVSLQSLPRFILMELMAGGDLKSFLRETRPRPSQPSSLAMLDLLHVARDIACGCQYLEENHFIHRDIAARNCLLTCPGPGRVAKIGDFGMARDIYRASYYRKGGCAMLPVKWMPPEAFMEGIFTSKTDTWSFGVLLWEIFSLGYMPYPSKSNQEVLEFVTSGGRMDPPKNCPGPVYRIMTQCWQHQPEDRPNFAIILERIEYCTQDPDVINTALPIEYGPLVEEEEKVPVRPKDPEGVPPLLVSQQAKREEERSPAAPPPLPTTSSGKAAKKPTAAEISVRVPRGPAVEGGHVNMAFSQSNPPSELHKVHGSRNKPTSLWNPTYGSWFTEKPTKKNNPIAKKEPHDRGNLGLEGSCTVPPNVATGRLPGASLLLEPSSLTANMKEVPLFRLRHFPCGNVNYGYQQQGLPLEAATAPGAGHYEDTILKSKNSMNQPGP
Testis-specific serine/threonine-protein kinase 3 (Homo sapiens), sequence (Q96PN8 whole entry, the tested form may be a part): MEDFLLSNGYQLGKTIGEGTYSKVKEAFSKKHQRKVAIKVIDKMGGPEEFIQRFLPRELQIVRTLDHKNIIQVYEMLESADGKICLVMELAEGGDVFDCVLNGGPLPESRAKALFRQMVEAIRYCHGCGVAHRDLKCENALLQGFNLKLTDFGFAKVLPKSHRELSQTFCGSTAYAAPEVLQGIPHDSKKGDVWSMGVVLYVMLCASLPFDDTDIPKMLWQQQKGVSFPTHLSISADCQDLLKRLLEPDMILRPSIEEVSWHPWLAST

In the case of `COCCN[C@H]1CC[C@H](Nc2cc(-c3csc(NCC4(C#N)CCOCC4)n3)c(Cl)cn2)CC1`, the TGI result in data set [1] was “inactive”. In data set [2], the Vd was determined as 18.2 L/kg. For the same compound, the Activity amounted to 78% in data set [3]; 72% in data set [4]; 99% in data set [5]; 97% in data set [7]; 100% in [8]; 87% in data set [9]. For the same compound, the Activity in data set [10] was 81%; in data set [12], 97%; in data set [13], 100%; in data set [14] it was 13%; in data set [15] it was 83%; in data set [16] it was 100%. In data set [17], the Activity is 100%. In addition, the MRT inf turned out to be 6.33 h in data set [6] and 20.4 h in data set [18]. In addition, the GI50 in data set [11] was determined as 34 nM.
